Measurements taken from ChEMBL document CHEMBL1125601, “Comparative molecular field analysis of some clodronic acid esters” (J Med Chem, 1991).

Legend:
Rattus norvegicus [1] = species: Rattus norvegicus; experiment: Bioavailability of compound was determined from urinary excretion data in rat, expressed as log; format: ADME, organism-based, Urine; settings: in vivo
How it was run: (§1)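 Sprague-Dawley male rats given clodronate esters at 100 μmol/kg orally and intravenously, three animals per dose level and route. Unchanged drug was measured by capillary GC with nitrogen-phosphorus detection. F = (cumulative oral urinary amount × iv dose)/(cumulative iv urinary amount × oral dose).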

[2] = Bioavailability in rat as ratio of unchanged drug excreted in the urine after p.o dosing to that following i.v. administration; format: ADME, organism-based; settings: po; how it was run: as §1
[3] = Partition coefficient (logP); format: physicochemical; settings: octanol/water
How it was run: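 Shake-flask partition: 200 mg ester dissolved in 4 mL pH 7.4 phosphate buffer or 1-octanol (each saturated with the other), the opposite phase (4 mL) added, shaken 1 h, left overnight, then centrifuged. Both phases were assayed by capillary GC with nitrogen-phosphorus detection.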

Rattus norvegicus [4] = experiment: In vivo inhibition of bone resorption tested in rat resorption assay measured at dose of 150 umol/kg after iv administration
Mus musculus [5] = species: Mus musculus; experiment: In vitro inhibition of bone resorption tested in mouse calvarial resorption assay by measuring release of 45Ca from labelled bones; format: functional; set-up: concentration or dose not given beside the values
How it was run: (§2)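 Mouse calvarial pieces prelabelled with 45Ca, cultured 72 h with PTH (10 nmol/l) plus ester at 100 μmol/l. Calcium release was measured and expressed as percent of control, the control being PTH-stimulated bones without bisphosphonate.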

Mus musculus [6] = species: Mus musculus; experiment: In vitro inhibition of bone resorption tested in mouse calvarial resorption assay by measuring release of 45Ca from labelled bones; expressed as logit inhibition resorption; format: functional; how it was run: as §2
Rattus norvegicus [7] = experiment: In vivo inhibition of bone resorption tested in rat resorption assay measured at dose of 150 umol/kg after iv administration, expressed as log
Mus musculus [8] = species: Mus musculus; experiment: In vitro inhibition of bone resorption tested in mouse calvarial resorption assay by measuring release of 45Ca from labelled bones; expressed as logit inhibition response; format: functional; how it was run: as §2

Row | Structure (SMILES) | Logit bioavailability (Rattus norvegicus [1]) | bioavailability [2] [%] | logP ([3]; read-out: logP) | Delta Ca (Rattus norvegicus [4]) [mM] | Inhibition (Mus musculus [5]) [%] | Logit_p(conc) (Mus musculus [6]) | Log 1/delta/Ca (Rattus norvegicus [7]) | Logit_p(conc) (Mus musculus [8]) | logP [3] | Inhibition (Mus musculus [6]) [%]
1 | CCOP(=O)(OCC)C(Cl)(Cl)P(=O)(OCC)OCC | 2.72 | 5 | 1.31 | 1.52 | 18.8 | 3.36 | 2.81 | – | – | –
2 | CCOP(=O)(O)C(Cl)(Cl)P(=O)(O)OCC | 3.71 | 34 | -3.96 | 1.05 | 12.3 | 3.15 | 2.98 | – | – | –
3 | CC(C)OP(=O)(O)C(Cl)(Cl)P(=O)(OC(C)C)OC(C)C | 2.28 | 1.9 | -0.95 | 1.51 | 7.4 | 2.9 | 2.82 | – | – | –
4 | CC(C)OP(=O)(O)C(Cl)(Cl)P(=O)(O)OC(C)C | 2.3 | 1.9 | -2.96 | 1.09 | 8 | 2.93 | 2.96 | – | – | –
5 | CCOP(=O)(O)C(Cl)(Cl)P(=O)(OCC)OCC | 2.88 | 7 | -2.37 | 0.7 | 14.7 | 3.23 | 3.15 | – | – | –
6 | CCOP(=O)(O)C(Cl)(Cl)P(=O)(O)O | 3.79 | 37.9 | – | 0.77 | – | – | 3.11 | 3.26 | -5.44 | 15.4
7 | CC(C)OP(=O)(OC(C)C)C(Cl)(Cl)P(=O)(O)O | 3.19 | 13.6 | -3.56 | 1.25 | 0.8 | 1.3 | 2.9 | – | – | –
8 | CCCCCCOP(=O)(O)C(Cl)(Cl)P(=O)(O)OCCCCCC | 3.65 | 31 | -0.64 | 1.43 | 20.5 | 3.41 | 2.84 | – | – | –
9 | CCCCCCOP(=O)(O)C(Cl)(Cl)P(=O)(O)O | 3.4 | 17.9 | -2.75 | – | 21.1 | 3.42 | – | – | – | –
10 | CC(C)OP(=O)(OC(C)C)C(Cl)(Cl)P(=O)(OC(C)C)OC(C)C | 3.67 | 32.1 | 2.89 | 1.54 | 17.5 | 3.32 | 2.81 | – | – | –
11 | CCCCCCOP(=O)(OCCCCCC)C(Cl)(Cl)P(=O)(O)O | 2.91 | 7.6 | -0.15 | 0.93 | 15.1 | 3.25 | 3.03 | – | – | –
12 | CC(C)OP(=O)(O)C(Cl)(Cl)P(=O)(O)O | 2.57 | 3.6 | -3.24 | 1.27 | 11.8 | 3.12 | 2.9 | – | – | –
13 | CCCCCCOP(=O)(O)C(Cl)(Cl)P(=O)(OCCCCCC)OCCCCCC | – | – | 4.89 | – | 58 | 4.31 | – | – | – | –
